Laboratory results published in ChEMBL document CHEMBL1148708, “4-amino-5-substituted-3(2H)-pyridazinones as orally active antinociceptive agents: synthesis and studies on the mechanism of action” (2007).

Legend:
Format in all cases: functional
Mus musculus [1] = test: Antinociceptive activity in Swiss albino mouse assessed as reduction of number of writhing at 20 mg/kg, po after 30 mins relative to control
Outline: (§1)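 Writhing counted in the mouse abdominal constriction test after a chemical noxious stimulus. Compounds given per os 30 min before testing. Controls received CMC vehicle. Activity expressed as reduction in number of writhes versus controls.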

Mus musculus [2] = test: Antinociceptive activity in Swiss albino mouse assessed as reduction of number of writhing at 30 mg/kg, po after 30 mins relative to control; outline: as §1
Mus musculus [3] = test: Antinociceptive activity in Swiss albino mouse assessed as number of writhing in presence of yohimbine at 30 mg/kg, po after 30 mins relative to control
Outline: (§2)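 Mouse abdominal constriction (writhing) test with a chemical pain stimulus. Test drugs given orally 30 min before the test. Yohimbine given at 3 mg kg^-1 ip as α2-adrenoceptor antagonist pretreatment. Writhes counted and compared with CMC vehicle controls. Values are the mean of at least two experiments.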

Rattus norvegicus [4] = test: Increase in noradrenaline release in Sprague-Dawley rat cerebral cortex at 30 mg/kg, po after 30 mins by microdialysis technique
Outline: (§3)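 Rat cerebral cortex microdialysis under chloral hydrate anesthesia (400 mg/kg) in a stereotaxic frame, using a vertical concentric probe perfused with solution containing MgCl₂ and 4 mM KCl. About 18 h after surgery, dialysate collected every 20 min and stored at -80 °C. Noradrenaline measured by HPLC with electrochemical detection. Release expressed against a baseline averaged from three samples taken just before drug dosing.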

Mus musculus [5] = test: Effect on Swiss albino mouse assessed as decrease in number of falls in 30 sec at 30 mg/kg, po after 15 mins by Rota-Rod test
Outline: (§4)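 Rotarod test in mice: falls from the rotating rod counted over 30 s, before treatment and at 15, 30 and 45 min after oral dosing. CMC vehicle controls.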

Mus musculus [6] = test: Effect on Swiss albino mouse assessed as decrease in number of falls in 30 sec at 30 mg/kg, po after 30 mins by Rota-Rod test; outline: as §4
Mus musculus [7] = test: Effect on Swiss albino mouse assessed as decrease in number of falls in 30 sec at 30 mg/kg, po after 45 mins by Rota-Rod test; outline: as §4
Mus musculus [8] = test: Antinociceptive activity in Swiss albino mouse assessed as reduction of number of writhing at 10 mg/kg, po after 30 mins relative to control; outline: as §1
Mus musculus [9] = test: Antinociceptive activity in Swiss albino mouse assessed as number of writhing in presence of yohimbine at 10 mg/kg, po after 30 mins relative to control; outline: as §2
Mus musculus [10] = test: Effect on Swiss albino mouse assessed as decrease in number of falls in 30 sec at 10 mg/kg, po after 15 mins by Rota-Rod test; outline: as §4
Mus musculus [11] = test: Effect on Swiss albino mouse assessed as decrease in number of falls in 30 sec at 10 mg/kg, po after 30 mins by Rota-Rod test; outline: as §4
Mus musculus [12] = test: Effect on Swiss albino mouse assessed as decrease in number of falls in 30 sec at 10 mg/kg, po after 45 mins by Rota-Rod test; outline: as §4
Mus musculus [13] = test: Antinociceptive activity in Swiss albino mouse assessed as reduction of number of writhing at 3 mg/kg, po after 30 mins relative to control; outline: as §1
Mus musculus [14] = test: Antinociceptive activity in Swiss albino mouse assessed as number of writhing in presence of yohimbine at 3 mg/kg, po after 30 mins relative to control; outline: as §2
Mus musculus [15] = test: Effect on Swiss albino mouse assessed as decrease in number of falls in 30 sec at 3 mg/kg, po after 15 mins by Rota-Rod test; outline: as §4
Mus musculus [16] = test: Effect on Swiss albino mouse assessed as decrease in number of falls in 30 sec at 3 mg/kg, po after 30 mins by Rota-Rod test; outline: as §4
Mus musculus [17] = test: Effect on Swiss albino mouse assessed as decrease in number of falls in 30 sec at 3 mg/kg, po after 45 mins by Rota-Rod test; outline: as §4
Mus musculus [18] = test: Antinociceptive activity in Swiss Albino mouse assessed as number of writhing in presence of yohimbine at 20 mg/kg, po after 30 mins relative to control; outline: as §2
Rattus norvegicus [19] = test: Increase in noradrenaline release in Sprague-Dawley rat cerebral cortex at 20 mg/kg, po after 30 mins by microdialysis technique; outline: as §3
Mus musculus [20] = test: Effect on Swiss albino mouse assessed as decrease in number of falls in 30 sec at 20 mg/kg, po after 15 mins by Rota-Rod test; outline: as §4
Mus musculus [21] = test: Effect on Swiss albino mouse assessed as decrease in number of falls in 30 sec at 20 mg/kg, po after 30 mins by Rota-Rod test; outline: as §4
Mus musculus [22] = test: Effect on Swiss albino mouse assessed as decrease in number of falls in 30 sec at 20 mg/kg, po after 45 mins by Rota-Rod test; outline: as §4
Mus musculus [23] = species: Mus musculus; test: Antinociceptive activity in Swiss albino mouse assessed as reduction of number of writhing after 30 mins relative to control; outline: as §1
Rattus norvegicus [24] = species: Rattus norvegicus; test: Increase in noradrenaline release in Sprague-Dawley rat cerebral cortex after 30 mins by microdialysis technique; outline: as §3
Mus musculus [25] = species: Mus musculus; test: Effect on Swiss albino mouse assessed as decrease in number of falls in 30 sec after 15 mins of treatment by Rota-Rod test; outline: as §4
Mus musculus [26] = species: Mus musculus; test: Effect on Swiss albino mouse assessed as decrease in number of falls in 30 sec after 30 mins of treatment by Rota-Rod test; outline: as §4
Mus musculus [27] = species: Mus musculus; test: Effect on Swiss albino mouse assessed as decrease in number of falls in 30 sec after 45 mins of treatment by Rota-Rod test; outline: as §4
Rattus norvegicus [28] = test: Increase in noradrenaline release in Sprague-Dawley rat cerebral cortex at 10 mg/kg, po after 30 mins by microdialysis technique; outline: as §3
Rattus norvegicus [29] = test: Increase in noradrenaline release in Sprague-Dawley rat cerebral cortex at 3 mg/kg, po after 30 mins by microdialysis technique; outline: as §3

In the case of `C=Cc1c(-c2ccc(F)cc2)nn(C)c(=O)c1N`, the Activity (Mus musculus [1]) is reported as 27.2.

For `Cc1nn(C)c(=O)c(N)c1-c1ccn(C)n1`, the Activity (Mus musculus [2]) was 15.9, the Activity (Mus musculus [3]) was 31.7 and the Activity (Rattus norvegicus [4]) was 188.5%. For the same molecule, the Activity (Mus musculus [5]) was 3.9, the Activity (Mus musculus [6]) was 2.6 and the Activity (Mus musculus [7]) was 1.8.

`C=Cc1c(C)nn(C)c(=O)c1NC` showed an Activity (Mus musculus [8]) of 17.6, an Activity (Mus musculus [9]) of 32 and an Activity (Mus musculus [10]) of 3.7. For the same molecule, the Activity (Mus musculus [11]) was 2.5 and the Activity (Mus musculus [12]) was 2.

`C=Cc1c(-c2ccccc2)nn(C)c(=O)c1NCC` gave an Activity (Mus musculus [13]) of 17.4, an Activity (Mus musculus [14]) of 28.1 and an Activity (Mus musculus [15]) of 3.4. For the same molecule, the Activity (Mus musculus [16]) was 2.3 and the Activity (Mus musculus [17]) was 1.9.

`CCNc1c(-c2ccn(C)n2)c(-c2ccccc2)nn(C)c1=O` was tested, and the Activity (Mus musculus [1]) was 14.1, the Activity (Mus musculus [18]) was 29.6 and the Activity (Rattus norvegicus [19]) was 173.7%. The Activity (Mus musculus [20]) was 2.6, the Activity (Mus musculus [21]) was 1.8 and the Activity (Mus musculus [22]) was 2.1.

`CC(=O)[O-].O=CC(O)C(O)C(O)C(O)CO.[Na+]` (stereo not given) gave an Activity (Mus musculus [23]) of 33.2, an Activity (Rattus norvegicus [24]) of 100% and an Activity (Mus musculus [25]) of 3.6. For the same molecule, the Activity (Mus musculus [26]) was 3 and the Activity (Mus musculus [27]) was 2.2.

Work on `COC(=O)[C@@H]1[C@H]2C[C@H]3c4[nH]c5ccccc5c4CCN3C[C@@H]2CC[C@@H]1O` [YOHIMBINE] yielded an Activity (Mus musculus [14]) of 31.7.

Work on `C=Cc1c(-c2cccs2)nn(C)c(=O)c1N` yielded an Activity (Mus musculus [1]) of 30.2.

`C=Cc1c(-c2ccncc2)nn(CCCC)c(=O)c1N` gave an Activity (Mus musculus [1]) of 35.3 and an Activity (Rattus norvegicus [19]) of 97.5%.

With `C=Cc1c(C)nn(CCCC)c(=O)c1N` the Activity (Mus musculus [1]) was 36.7 and the Activity (Rattus norvegicus [19]) was 95.9%.

Work on `C=Cc1c(-c2ccccc2)nn(CCCC)c(=O)c1NC` yielded an Activity (Mus musculus [1]) of 21.6, an Activity (Mus musculus [18]) of 31.9 and an Activity (Mus musculus [20]) of 4. The Activity (Mus musculus [21]) was 3.3 and the Activity (Mus musculus [22]) was 2.5.

With `Cc1nnc(-c2c(-c3ccccc3)nn(C)c(=O)c2N)o1` the Activity (Mus musculus [13]) was 19.5, the Activity (Mus musculus [14]) was 34.2 and the Activity (Mus musculus [15]) was 2.7. The Activity (Mus musculus [16]) was 2.3 and the Activity (Mus musculus [17]) was 1.5.

Work on `C=Cc1c(C)nn(C)c(=O)c1NCC` yielded an Activity (Mus musculus [8]) of 16.8, an Activity (Mus musculus [9]) of 29 and an Activity (Rattus norvegicus [28]) of 176.2%. The Activity (Mus musculus [10]) was 3.9, the Activity (Mus musculus [11]) was 3.2 and the Activity (Mus musculus [12]) was 2.5.

Work on `Cc1nc(-c2c(-c3ccccc3)nn(C)c(=O)c2N)cs1` yielded an Activity (Mus musculus [8]) of 14.7, an Activity (Mus musculus [9]) of 33.6 and an Activity (Rattus norvegicus [28]) of 181.3%. It also gave an Activity (Mus musculus [10]) of 3.8, an Activity (Mus musculus [11]) of 2.7 and an Activity (Mus musculus [12]) of 2.

With `C=Cc1c(C2CCCC2)nn(C)c(=O)c1N` the Activity (Mus musculus [8]) was 27.7.

With `C=Cc1c(-c2ccncc2)nn(C)c(=O)c1N` the Activity (Mus musculus [1]) was 18.7, the Activity (Mus musculus [18]) was 34.1 and the Activity (Mus musculus [20]) was 3.5. The Activity (Mus musculus [21]) was 2.8 and the Activity (Mus musculus [22]) was 2.1.

Work on `C=Cc1c(C2CCCCC2)nn(C)c(=O)c1N` yielded an Activity (Mus musculus [8]) of 14.4, an Activity (Mus musculus [9]) of 32.5 and an Activity (Rattus norvegicus [28]) of 182.1%. For the same molecule, the Activity (Mus musculus [10]) was 4.1, the Activity (Mus musculus [11]) was 3.4 and the Activity (Mus musculus [12]) was 2.9.

For `C=Cc1c(-c2ccc(F)cc2)nn(CCCC)c(=O)c1N`, the Activity (Mus musculus [1]) was 33.6.

In the case of `CCN(CC)c1c(-c2ccn(C)n2)c(-c2ccccc2)nn(C)c1=O`, the Activity (Mus musculus [1]) is reported as 27.1.

Work on `C=Cc1c(-c2ccc(Br)cc2)nn(C)c(=O)c1N` yielded an Activity (Mus musculus [1]) of 35.7 and an Activity (Rattus norvegicus [19]) of 107%.

Molecule `Cn1ccc(-c2c(-c3ccccc3)nn(C)c(=O)c2N)n1` has an Activity (Mus musculus [13]) of 13.6, an Activity (Mus musculus [14]) of 31.1 and an Activity (Rattus norvegicus [29]) of 190.1%. It also gave an Activity (Mus musculus [15]) of 4.2, an Activity (Mus musculus [16]) of 3.1 and an Activity (Mus musculus [17]) of 2.3.

`Cn1nc(-c2ccccc2)c(-c2cc[nH]n2)c(N)c1=O` showed an Activity (Mus musculus [13]) of 15.9, an Activity (Mus musculus [14]) of 26.5 and an Activity (Rattus norvegicus [29]) of 168.4%. The Activity (Mus musculus [15]) was 3.7, the Activity (Mus musculus [16]) was 2.8 and the Activity (Mus musculus [17]) was 2.3.

Work on `C=Cc1c(-c2cccs2)nn(CCCC)c(=O)c1N` yielded an Activity (Mus musculus [1]) of 25.2.
